For seven molecules, inhibition, Activity and IC50 results are on record in ChEMBL document CHEMBL4610111, “Phenolic Compounds from Morus nigra Regulate Viability and Apoptosis of Pancreatic β-Cells Possibly via SERCA Activity” (ACS Med Chem Lett, 2020).

Assay [1] has as its target Sarcoplasmic/endoplasmic reticulum calcium ATPase 1 (Rattus norvegicus) (UniProt Q64578). As to the kind of experiment: Inhibition of SERCA1 in rat INS-1E cells assessed as insulin release preincubated for 24 hrs followed by incubation in glucose-free buffer and measured after 30 mins by RIA. The assay is classed as cell-based. In outline: (§1)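 INS-1E cells preincubated 24 h with compound, then washed and incubated 30 min at 37 °C in glucose-free KRBH. A further 30 min at 37 °C followed in KRBH containing 16.7 mM glucose. Insulin in collected supernatants determined by RIA with rat insulin standard.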

For assay [2], the target named is Sarcoplasmic/endoplasmic reticulum calcium ATPase 1 (Oryctolagus cuniculus) (UniProt P04191). As to the kind of experiment: Binding affinity to cytosolic region of SERCA1 ATP binding site in NewZealand rabbit SR vesicles assessed as conformational changes by measuring decrease in fluorescence intensity at IC50 incubated for 1 hr by FITC probe labeling based analysis. In outline:
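FITC labelling of SR vesicles (protein 12.5 mg/mL) after 1 h preincubation with compound, used as a probe of the cytosolic region of SERCA1. Figure legend states 30 min incubation at 20 mg/mL SR protein. Read-out is the decrease in FITC fluorescence versus untreated control. Mean ± SD from at least three independent experiments, each sample measured 2–3 times.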

The target in assay [3] is Sarcoplasmic/endoplasmic reticulum calcium ATPase 1 (Rattus norvegicus) (UniProt Q64578). Put plainly: Inhibition of SERCA1 in glucose-stimulated rat INS-1E cells assessed as decline in insulin release preincubated for 24 hrs followed by glucose addition and measured after 30 mins by RIA. In outline: as §1
Chain of Sarcoplasmic/endoplasmic reticulum calcium ATPase 1 (Rattus norvegicus) (Q64578 whole entry): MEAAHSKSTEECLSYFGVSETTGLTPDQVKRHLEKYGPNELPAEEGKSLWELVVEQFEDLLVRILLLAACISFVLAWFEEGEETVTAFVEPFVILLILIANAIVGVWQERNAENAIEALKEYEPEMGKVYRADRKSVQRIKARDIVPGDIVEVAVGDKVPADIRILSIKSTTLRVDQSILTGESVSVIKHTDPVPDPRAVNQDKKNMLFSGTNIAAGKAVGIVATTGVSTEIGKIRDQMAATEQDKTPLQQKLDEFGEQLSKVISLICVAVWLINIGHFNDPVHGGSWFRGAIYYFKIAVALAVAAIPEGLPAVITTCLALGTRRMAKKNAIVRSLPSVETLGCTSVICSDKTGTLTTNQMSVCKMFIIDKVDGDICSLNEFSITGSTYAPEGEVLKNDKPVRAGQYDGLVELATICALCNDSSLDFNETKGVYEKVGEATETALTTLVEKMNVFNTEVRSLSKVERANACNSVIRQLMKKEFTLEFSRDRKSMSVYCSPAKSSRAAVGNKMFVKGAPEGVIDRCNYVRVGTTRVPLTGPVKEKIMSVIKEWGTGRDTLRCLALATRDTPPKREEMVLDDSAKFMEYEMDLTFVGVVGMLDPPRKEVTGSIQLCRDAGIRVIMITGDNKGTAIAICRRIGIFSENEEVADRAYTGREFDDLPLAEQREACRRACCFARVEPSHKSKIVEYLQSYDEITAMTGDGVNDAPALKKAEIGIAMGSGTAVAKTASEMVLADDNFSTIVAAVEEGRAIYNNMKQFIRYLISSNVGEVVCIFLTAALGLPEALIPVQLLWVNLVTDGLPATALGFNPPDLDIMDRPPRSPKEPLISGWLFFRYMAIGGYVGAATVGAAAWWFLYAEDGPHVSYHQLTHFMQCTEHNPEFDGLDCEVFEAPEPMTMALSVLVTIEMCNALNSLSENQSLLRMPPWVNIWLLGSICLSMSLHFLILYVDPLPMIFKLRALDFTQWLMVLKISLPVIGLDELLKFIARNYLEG
Assay [4] shares this target. Put plainly: Inhibition of SERCA1 in rat INS-1E cells assessed as induction of apoptosis by measuring increase in late apoptotic cells at IC50 for cell viability incubated for 24 hrs by Annexin V-FITC/propidium iodide staining based flow cytometry. Put shortly:
(§2)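 INS-1E cells incubated 24 h with compound, then stained with Annexin V-FITC/propidium iodide. Living, early apoptotic and late apoptotic fractions scored by flow cytometry and compared with untreated cells.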
Background: A flow cytometer gives signals particle by particle.

Assay [5] deals with Sarcoplasmic/endoplasmic reticulum calcium ATPase 1 (Oryctolagus cuniculus, UniProt P04191). Put plainly: Inhibition of SERCA1 in NewZealand rabbit skeletal muscle SR vesicles using ATP as substrate incubated for 2 mins followed by Ca2+ addition by NADH coupled enzyme assay. Put shortly:
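SR vesicles (1 mg prot./ml) incubated with compound (10–70 μM) for 2 min at 37 °C, pH 7.2. Ca2+-ATPase rate measured by NADH-coupled enzyme assay as absorbance at 340 nm, 37 °C. Compared with untreated control; mean ± SD from at least three independent experiments.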

The target of assay [6] is Sarcoplasmic/endoplasmic reticulum calcium ATPase 1 (Oryctolagus cuniculus) (UniProt P04191). Put plainly: Binding affinity to transmembrane region of SERCA1A ATP binding site in NewZealand rabbit SR vesicles assessed as conformational changes by measuring intrinsic Trp fluorescence at IC50 incubated for 30 mins by spectrofluorometric analysis. Put shortly:
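SR vesicles (1 mg protein/mL) incubated 30 min with compound, at 37 °C per methods or room temperature per legend. Trp fluorescence excited at 295 nm, with emission maxima at 336 and 358 nm. Conformational change expressed as the I358/I336 ratio versus untreated control.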

Assay [7] has as its target Sarcoplasmic/endoplasmic reticulum calcium ATPase 1 (Rattus norvegicus) (UniProt Q64578). Put plainly: Inhibition of SERCA1 in rat INS-1E cells assessed as induction of apoptosis by measuring decrease in living cells at IC50 for cell viability incubated for 24 hrs by Annexin V-FITC/propidium iodide staining based flow cytometry. In outline: as §2
For assay [8] the target is unchanged. Put plainly: Inhibition of SERCA1 in rat INS-1E cells assessed as induction of apoptosis by measuring increase in early apoptotic cells at IC50 for cell viability incubated for 24 hrs by Annexin V-FITC/propidium iodide staining based flow cytometry. Put shortly: as §2
The subject of assay [9] is INS-1E. As to the kind of experiment: Induction of SERCA2b expression in rat INS-1E cells at IC50 for cell viability incubated for 24 hrs by Western blot analysis. The format is functional, cell-based. In outline:
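INS-1E cells grown in RPMI 1640 (11 mM glucose) were exposed to compound for 24 h, then lysed in ice-cold lysis buffer, homogenized through a needle and centrifuged. Lysates (15 μg/lane) separated by SDS-PAGE and immunoblotted for SERCA2. Signal normalized to β-actin and given as %, average of 3–6 experiments.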
A general note: Immunoblotting shows a protein as a band on a membrane.

Active and inactive are the calls of the source. No cut-off for these calls is given here.

Chain of Sarcoplasmic/endoplasmic reticulum calcium ATPase 1 (Oryctolagus cuniculus) (P04191 whole entry): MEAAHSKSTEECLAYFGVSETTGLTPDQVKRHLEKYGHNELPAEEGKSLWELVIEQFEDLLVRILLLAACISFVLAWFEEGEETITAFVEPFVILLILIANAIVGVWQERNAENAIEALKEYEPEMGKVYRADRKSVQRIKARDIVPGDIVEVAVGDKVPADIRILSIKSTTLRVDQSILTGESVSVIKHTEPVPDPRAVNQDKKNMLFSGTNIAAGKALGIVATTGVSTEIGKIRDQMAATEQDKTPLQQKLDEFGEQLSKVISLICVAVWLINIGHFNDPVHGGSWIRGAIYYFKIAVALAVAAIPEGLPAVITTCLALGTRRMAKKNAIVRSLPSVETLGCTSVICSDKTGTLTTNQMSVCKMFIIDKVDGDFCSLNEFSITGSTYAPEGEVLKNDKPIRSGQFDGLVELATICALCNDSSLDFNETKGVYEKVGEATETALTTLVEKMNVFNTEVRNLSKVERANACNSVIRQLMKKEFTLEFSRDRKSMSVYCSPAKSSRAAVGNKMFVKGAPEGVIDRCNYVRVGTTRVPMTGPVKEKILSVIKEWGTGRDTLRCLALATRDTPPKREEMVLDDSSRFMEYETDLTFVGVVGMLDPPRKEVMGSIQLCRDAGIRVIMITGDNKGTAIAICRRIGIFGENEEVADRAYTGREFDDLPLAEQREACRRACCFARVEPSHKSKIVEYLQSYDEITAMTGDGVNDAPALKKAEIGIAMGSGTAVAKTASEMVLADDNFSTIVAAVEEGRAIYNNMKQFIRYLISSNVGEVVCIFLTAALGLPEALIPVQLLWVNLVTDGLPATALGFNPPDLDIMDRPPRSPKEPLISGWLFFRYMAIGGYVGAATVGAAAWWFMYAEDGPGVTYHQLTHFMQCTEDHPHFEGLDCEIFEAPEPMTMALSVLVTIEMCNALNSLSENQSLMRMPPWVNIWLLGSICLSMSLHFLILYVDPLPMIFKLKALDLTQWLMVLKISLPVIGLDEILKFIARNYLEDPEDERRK
Chain of Sarcoplasmic/endoplasmic reticulum calcium ATPase 1 (P04191 whole entry): as above

For orientation: IC50 means the concentration at which inhibition is half-maximal. For `CC(C)=CCC/C(C)=C/Cc1cc([C@@H]2CC(=O)c3c(O)cc(O)cc3O2)c(O)cc1O`, in assay [1], the inhibition result is “inactive”. Further, the outcome in [2] and in [6] was Active. Further, the inhibition result in [3], in assay [4], in assay [7] and in assay [8] was “Active” in each case. For the same molecule, the IC50 in assay [5] (read-out: IC50) was 29.4 µM.

For `Cc1cc2c3c(c1)-c1c(O)cc(-c4cc5ccc(O)cc5o4)cc1O[C@@]3(c1ccc(O)cc1O)Oc1cc(O)ccc1-2`, the inhibition result in assay [1] and in assay [4] was “inactive” throughout. In assay [9], the outcome was Active. The result in assay [2] and in assay [6] was inactive. Besides, the inhibition entry in assay [3], in [7] and in assay [8] was “Active” in each case. For the same molecule, the IC50 in [5] (read-out: IC50) was 24.6 µM.

`CC1(C)Oc2cc3oc(-c4cc(O)cc(O)c4)cc3cc2CC1O` (stereo not drawn) [(+/-)-MORACIN P]: the inhibition result in assay [1] and in assay [4] was “inactive” throughout. Further, the result in [2] and in assay [6] was Active. Also, the inhibition result in assay [3], in assay [7] and in [8] was “Active” throughout. Further, the concentration for half-maximal inhibition (IC50) result in assay [5] (sr) is “Not Active”.

Turning to `CC(C)(O)C1Cc2cc3cc(-c4cc(O)cc(O)c4)oc3cc2O1` (stereo not drawn) [MORACIN O], the inhibition entry in [1] and in [4] was “inactive” in each case. For the same molecule, the result in assay [2] and in assay [6] was Active. Moreover, the inhibition result in assay [3], in assay [7] and in assay [8] was “Active” in each case. In assay [5] (sr), the IC50 result is reported as “Not Active”.

For `COc1cc(O)c([C@@H]2CC(=O)c3c(O)cc(O)cc3O2)cc1C/C=C(\C)CCC=C(C)C`, the inhibition entry in [1] was “inactive”. The outcome in assay [2] and in [6] was Active. The inhibition entry in assay [3], in [4], in [7] and in assay [8] was “Active” each time. The IC50 in assay [5] (read-out: IC50) turned out to be 35.6 µM.

On to `CC1=C[C@@H]2c3c(O)cc(-c4cc5ccc(O)cc5o4)cc3O[C@@]3(c4ccc(O)cc4O)Oc4cc(O)ccc4[C@@H](C1)[C@H]23`, for which the inhibition entry in assay [1] and in assay [4] was “inactive” each time. The result in assay [9] was Active. For the same molecule, the result in assay [2] and in assay [6] was inactive. The inhibition result in [3], in assay [7] and in assay [8] was “Active” throughout. The IC50 in [5] (read-out: IC50) is 18.9 µM.

In the case of `CC(C)=CCc1c(-c2ccc(O)cc2O)oc2c3c(cc(O)c2c1=O)OC(C)(C)C=C3` [MORUSIN], the inhibition entry in assay [1] and in assay [8] was “inactive” in each case. For the same molecule, the outcome in [2] and in assay [6] was Active. Further, the inhibition entry in assay [3], in assay [4] and in assay [7] was “Active” throughout. Besides, the concentration for half-maximal inhibition (IC50) in assay [5] (read-out: IC50) was 43.6 µM.
